This note sets out measurements from ChEMBL document CHEMBL3580599, “Synthesis and Biological Evaluation of Novel Homoisoflavonoids for Retinal Neovascularization” (J Med Chem, 2015).

The nature of data set [1]: Toxicity in human HREC cells up to 2 uM by trypan blue exclusion assay. In kind it is cell-based. Summed up:
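HRECs in complete EGM-2 grown to 70% confluency, then treated 48 h with compound. After trypsinization, live and dead cells, including floating cells, were counted by Trypan blue on a hemocytometer. Viability taken as live/total cells. n = 3, triplicate experiments, SEM.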

Data set [2] in a line: Growth inhibition of human 92-1 cells assessed as reduction in cell number after 48 hrs by alamarBlue based fluorescence assay. In kind it is functional. In outline:
(§1)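 Cells (2,500 per well in growth medium) were allowed 24 h, then exposed 48 h to compound over 0.5 nM–500 μM. alamarBlue was added and fluorescence read 4 h later (ex 560/em 590 nm). Dose-response curves were fitted relative to DMSO control; compounds not reducing cell number ≥50% at the top concentration were reported as GI50 >100 μM.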
For orientation: The colour change of resazurin is a common sign of viable cells or microbes.

A short description of data set [3]: Induction of apoptosis in human HREC cells assessed as activated caspase 3 up to 2 uM after 4 hrs by immunofluorescence assay. Format: functional. Summed up: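 HRECs on coated coverslips, overnight in EGM-2, then treated 4 h at indicated concentrations. Fixed in 4% paraformaldehyde, permeabilized with 0.5% Triton X-100, immunostained for activated caspase 3 and imaged by confocal microscopy. Staurosporine 1 μM served as positive control.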

A short description of data set [4]: Induction of apoptosis in human HREC cells up to 2 uM after 4 hrs by TUNEL assay. Format: functional. In outline: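 HRECs, 25,000 per coated coverslip, grown overnight in EGM-2, then 4 h in fresh medium with compound. Fixed in 4% paraformaldehyde 20 min at room temperature, permeabilized with 0.25% Triton X-100 20 min, then TUNEL-labelled with DAPI counterstain. Percent apoptotic cells counted on three low-power fields per coverslip. n = 3, SEM.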

A short description of data set [5]: Selectivity ratio of GI50 for human 92-1 cells to GI50 for human HREC cells. In kind it is ADME, cell-based. The note with it: 92-1 cells and HREC cells.
Data set [6] is filed under the species Mus musculus. Nature of the data set: Inhibition of retinal neovascularization in oxygen-induced retinopathy mouse model at 1 uM in each eye relative to vehicle treated control. In kind it is functional, organism-based. Summed up:
(§2)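 Newborn C57BL/6 pups with nursing mother held in 75% O₂ from P7 to P12. At P12, under isoflurane, 0.5 μL of a 10 μM solution (DMSO stock diluted into PBS) was injected intravitreally into each eye, estimated to give 1 μM in vitreous. Controls got vehicle or 5 ng anti-VEGF antibody. Retinas were whole-mounted, stained with isolectin B4-Alexa 488 and imaged by confocal microscopy.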

A short description of data set [7]: Selectivity ratio of GI50 for human Y79 cells to GI50 for human HREC cells. Format: ADME, cell-based. The note with it: Y79 cells and HREC cells.
The species entered for data set [8] is Mus musculus. In words: Ocular toxicity in mouse model assessed as gross morphological changes in retinal vasculature at 1 uM. Format: organism-based. The note with it: in vivo. Summed up: as §2
The test system of data set [9] is HREC. In words: Inhibition of cell migration in human HREC cells after 8 hrs scratch-wound assay. Format: functional, cell-based. Summed up:
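HRECs (10⁵ per coated well) grown to confluence in EGM-2, starved 12 h in serum-free EBM-2, then scratched with a pipette tip and rinsed. Incubated in EGM-2 with compound at 37 °C, 5% CO₂. After 8 h, cells migrated into the scratch were counted from images.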

Data set [10] in a line: Induction of apoptosis in human HREC cells assessed as nuclear morphology after 8 hrs by EdU incorporation assay. Format: cell-based. Summed up:
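HRECs (25,000) on attachment-factor-coated coverslips, 24 h growth, then 12 h in serum-free EBM-2. Incubated 8 h with 10 μM EdU plus compound at various concentrations, then processed by click chemistry with DAPI counterstain and imaged. Nuclear morphology and EdU-positive cells were scored by image analysis. n = 3, at least triplicate experiments, SEM.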

Data set [11] in a line: (§3) Growth inhibition of human HREC cells assessed as reduction in cell number after 48 hrs by alamarBlue based fluorescence assay. In kind it is functional. Summed up:
as §1

Data set [12] concerns HREC. The data set is described as §3. In kind it is functional. In outline:
as §1

Data set [13] is described as follows: Selectivity ratio of GI50 for HUVEC cells to GI50 for human HREC cells. The note with it: HUVEC cells and HREC cells, read-out: RatioGI50. Format: ADME, cell-based.
Data set [14] has as its system HREC. In words: Induction of cell cycle arrest in human HREC cells assessed as cells accumulation at G2/M phase after 48 hrs by propidium iodide before flow cytometry analysis. In kind it is functional, cell-based. In outline: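 HRECs grown to 50% confluency in EGM-2, serum-starved overnight, then 48 h in fresh EGM-2 with compound. Fixed in 66% EtOH 2 h at 4 °C, stained with 20 μg/mL propidium iodide with 0.1% Triton X-100 and RNase for 30 min at 37 °C, then analysed by flow cytometry. Duplicate experiments.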
On the technique in general: In flow cytometry, cells or beads pass a laser one at a time.

Data set [15] relates to HREC. In words: Antiangiogenic activity in human HREC cells assessed as inhibition of tube formation after 8 hrs by matrigel assay. In kind it is functional, cell-based. Summed up:
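HRECs, 7,500 per well in EGM-2, plated on Matrigel basement membrane with or without compound; after 8 h, imaged and tube length measured by image analysis.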

The nature of data set [16]: Growth inhibition of human HUVEC cells assessed as reduction in cell number after 48 hrs by alamarBlue based fluorescence assay. Summed up: as §1
The next data set concerns Y79. In words: Growth inhibition of human Y79 cells assessed as reduction in cell number after 48 hrs by alamarBlue based fluorescence assay. In kind it is functional. The note with it: Y79, 48 h. In outline: as §1

The source made the active and inactive calls. The calls are words filed in the database; no cut-off is given here.

As a reminder, the GI50 is the concentration at which growth is held to half of that of the control.

Take `COc1ccc(CC2COc3cc(OC)c(OC)c(OC)c3C2=O)cc1OC(=O)[C@H](Cc1ccccc1)NC(=O)OC(C)(C)C` (some centres not stated): the Activity result is “Non-toxic” in data set [1]; below 10% in data set [3]; below 10% in data set [4]; “Non-toxic” in the data set listed under Mus musculus [8]; “Non-toxic” in data set [10]; “Dose-dependent effect” in the data set with HREC [14]. For the same compound, the GI50 in data set [2] was above 100000 nM; in data set [11], 55 nM; in the data set on Y79, 12000 nM. Further, the results for the selectivity ratio in data set [5], in data set [7] and in data set [13] were above 1000, 218 and 14, respectively. Also, the inhibition result in the data set listed under Mus musculus [6] was “Active”. Moreover, the inhibition entry in the data set with HREC [9], in the data set with HREC [12] and in the data set with HREC [15] was “Dose-dependent effect” each time. In addition, in data set [16], the 50% growth inhibitory concentration (GI50) at 48 h amounted to 750 nM.
